From paper PMC12077508 (Science Advances, 2025)

Tests used:
OR5K1 = biological target: T1, OR5K1 (Homo sapiens, UniProt Q8NHB7); assay: cAMPr fluorescence imaging in transfected HEK293T cells; format: cell-based
T1 sequence (Q8NHB7 1-308): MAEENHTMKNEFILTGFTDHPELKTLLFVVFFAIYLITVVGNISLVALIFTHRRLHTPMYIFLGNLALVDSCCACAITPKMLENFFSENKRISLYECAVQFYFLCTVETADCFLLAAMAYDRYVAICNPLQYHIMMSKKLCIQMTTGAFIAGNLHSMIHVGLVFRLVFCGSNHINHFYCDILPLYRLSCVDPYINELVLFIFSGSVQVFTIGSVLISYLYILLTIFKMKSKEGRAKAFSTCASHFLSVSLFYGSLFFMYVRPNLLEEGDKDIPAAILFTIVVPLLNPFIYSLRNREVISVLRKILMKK
How it was run: (§1)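 HEK293T cells stably expressing the cpGFP-based cAMP sensor cAMPr, on collagen-coated glass dishes, transfected with Rho-tagged receptor (N-terminal 20 residues of bovine rhodopsin) plus RTP1S. Each odorant concentration was tested in a separate experiment, with or without fibronectin, and curves were fitted for EC50 and Hill coefficient.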

OR8D1 = biological target: T2, OR8D1 (Homo sapiens, UniProt Q8WZ84); assay: cAMPr fluorescence imaging in transfected HEK293T cells; format: cell-based
T2 sequence (Q8WZ84 1-308): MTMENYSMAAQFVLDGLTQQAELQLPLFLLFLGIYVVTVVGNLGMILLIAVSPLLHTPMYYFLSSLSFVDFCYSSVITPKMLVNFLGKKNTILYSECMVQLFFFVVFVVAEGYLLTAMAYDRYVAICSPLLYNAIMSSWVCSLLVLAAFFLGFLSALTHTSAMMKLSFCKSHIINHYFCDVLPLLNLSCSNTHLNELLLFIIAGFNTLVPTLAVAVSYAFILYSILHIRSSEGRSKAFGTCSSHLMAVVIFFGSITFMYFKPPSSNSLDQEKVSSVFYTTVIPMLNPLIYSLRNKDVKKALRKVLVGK

Olfr73 (mOR-EG) = biological target: T3, Olfr73 (mOR-EG) (Mus musculus, UniProt Q920P2); assay: as above; format: cell-based
T3 sequence (Q920P2 1-313): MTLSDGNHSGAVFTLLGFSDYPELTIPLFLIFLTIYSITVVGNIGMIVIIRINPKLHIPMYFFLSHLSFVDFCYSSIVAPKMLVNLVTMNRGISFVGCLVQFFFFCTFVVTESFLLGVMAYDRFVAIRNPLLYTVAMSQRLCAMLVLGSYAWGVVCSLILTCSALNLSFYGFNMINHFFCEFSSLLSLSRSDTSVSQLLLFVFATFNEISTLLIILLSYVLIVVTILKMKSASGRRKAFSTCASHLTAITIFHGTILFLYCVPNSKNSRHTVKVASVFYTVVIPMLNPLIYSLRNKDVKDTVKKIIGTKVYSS

OR51E1 = biological target: T4, OR51E1 (Homo sapiens, UniProt Q8TCB6); assay: cAMPr fluorescence imaging in transfected HEK293T cells; format: cell-based
T4 sequence (Q8TCB6 1-318): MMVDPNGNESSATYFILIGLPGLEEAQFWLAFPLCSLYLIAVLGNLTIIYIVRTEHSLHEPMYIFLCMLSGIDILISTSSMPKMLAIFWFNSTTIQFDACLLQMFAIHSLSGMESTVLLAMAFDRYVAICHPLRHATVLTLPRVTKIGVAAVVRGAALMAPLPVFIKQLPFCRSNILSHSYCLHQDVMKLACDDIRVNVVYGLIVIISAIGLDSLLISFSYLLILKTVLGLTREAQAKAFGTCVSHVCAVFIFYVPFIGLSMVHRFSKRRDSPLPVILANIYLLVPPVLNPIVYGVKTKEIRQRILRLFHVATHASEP
How it was run: as §1

OR5P3 = biological target: T5, OR5P3 (Homo sapiens, UniProt Q8WZ94); assay: as above; format: cell-based
T5 sequence (Q8WZ94 1-311): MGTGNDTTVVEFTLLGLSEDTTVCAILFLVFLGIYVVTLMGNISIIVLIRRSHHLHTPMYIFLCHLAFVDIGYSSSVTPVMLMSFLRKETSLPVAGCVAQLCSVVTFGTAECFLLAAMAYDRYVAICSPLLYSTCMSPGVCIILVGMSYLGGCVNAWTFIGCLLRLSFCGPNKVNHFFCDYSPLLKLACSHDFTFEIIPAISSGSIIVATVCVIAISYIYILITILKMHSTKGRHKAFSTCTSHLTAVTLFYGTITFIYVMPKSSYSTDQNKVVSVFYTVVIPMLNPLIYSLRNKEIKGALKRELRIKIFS
How it was run: as §1

OR5AN1 = biological target: T6, OR5AN1 (Homo sapiens, UniProt Q8NGI8); assay: cAMPr fluorescence imaging in transfected HEK293T cells; format: cell-based
T6 sequence (Q8NGI8 1-311): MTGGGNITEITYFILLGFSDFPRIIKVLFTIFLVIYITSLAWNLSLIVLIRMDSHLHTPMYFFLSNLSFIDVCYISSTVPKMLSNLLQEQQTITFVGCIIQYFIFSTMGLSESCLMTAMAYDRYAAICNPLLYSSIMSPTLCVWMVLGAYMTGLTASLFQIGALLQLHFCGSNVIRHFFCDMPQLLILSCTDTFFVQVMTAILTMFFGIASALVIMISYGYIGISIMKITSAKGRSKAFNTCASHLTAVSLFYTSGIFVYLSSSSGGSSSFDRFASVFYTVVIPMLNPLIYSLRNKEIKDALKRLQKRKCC

OR2W1 = biological target: T7, OR2W1 (Homo sapiens, UniProt Q9Y3N9); assay: as above; format: cell-based
T7 sequence (Q9Y3N9 1-320): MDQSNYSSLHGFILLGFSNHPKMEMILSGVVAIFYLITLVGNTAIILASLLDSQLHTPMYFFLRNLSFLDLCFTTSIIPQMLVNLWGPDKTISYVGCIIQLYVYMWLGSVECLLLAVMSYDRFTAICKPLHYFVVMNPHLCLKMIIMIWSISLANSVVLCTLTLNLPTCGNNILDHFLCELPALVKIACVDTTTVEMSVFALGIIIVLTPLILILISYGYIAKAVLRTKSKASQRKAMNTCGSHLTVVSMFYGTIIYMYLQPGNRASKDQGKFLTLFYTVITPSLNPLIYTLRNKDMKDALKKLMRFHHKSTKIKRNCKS

OR2J2 = biological target: T8, OR2J2 (Homo sapiens, UniProt O76002); assay: cAMPr fluorescence imaging in transfected HEK293T cells; format: cell-based
T8 sequence (O76002 1-312): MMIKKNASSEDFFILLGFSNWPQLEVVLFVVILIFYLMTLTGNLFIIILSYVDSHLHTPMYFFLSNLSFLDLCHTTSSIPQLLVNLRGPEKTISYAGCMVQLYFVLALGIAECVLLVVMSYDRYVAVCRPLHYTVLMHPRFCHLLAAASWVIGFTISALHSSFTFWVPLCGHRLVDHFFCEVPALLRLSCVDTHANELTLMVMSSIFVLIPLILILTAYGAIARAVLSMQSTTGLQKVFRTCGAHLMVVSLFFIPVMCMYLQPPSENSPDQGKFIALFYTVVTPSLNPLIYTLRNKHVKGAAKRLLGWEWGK
How it was run: as §1

OR1D2; OR1D1 (Table 2) = OR1D2; OR1D1 (Table 2) (Homo sapiens, UniProt P34982); assay: cell-based
Sequence of OR1D2; OR1D1 (Table 2) (P34982 whole entry): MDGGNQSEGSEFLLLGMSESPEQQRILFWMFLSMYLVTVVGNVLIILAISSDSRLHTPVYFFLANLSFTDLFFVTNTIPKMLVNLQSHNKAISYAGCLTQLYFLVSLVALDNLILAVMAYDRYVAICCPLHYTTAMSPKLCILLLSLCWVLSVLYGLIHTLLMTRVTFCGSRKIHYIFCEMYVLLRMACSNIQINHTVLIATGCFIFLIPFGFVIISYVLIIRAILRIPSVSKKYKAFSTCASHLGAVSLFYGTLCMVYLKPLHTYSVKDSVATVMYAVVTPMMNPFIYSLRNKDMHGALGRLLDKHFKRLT

For `Cc1nccnc1C` [2,3-dimethyl pyrazine], the EC50 (OR5K1) was 12000 µM.
`CC1=C(O)C(=O)CC1` [cyclotene] gave an EC50 (OR8D1) of 1100 µM.
`C=CCc1ccc(O)c(OC)c1` [eugenol] gave an EC50 (Olfr73 (mOR-EG)) of 154 µM.
Work on `CC(C)CC(=O)O` [isovaleric acid] yielded an EC50 (OR51E1) of 840 µM.
For `COC(=O)c1ccccc1N` [methyl anthranilate], the EC50 (OR5P3) was 2200 µM.
With `CC1CCCCCCCCCCCCC(=O)C1` (centres unmarked) [muscone] the EC50 (OR5AN1) was 290 µM.
With `CCCCCOC(C)=O` [pentyl acetate] the EC50 (OR2W1) was 44 µM.
For `CC1=C(O)C(=O)OC1C` (centres unmarked) [sotolon], the EC50 (OR8D1) was 7.7 µM.
With `OCCc1ccccc1` [β-phenylethyl alcohol] the EC50 (OR2W1) was 1500 µM.
`CCCCCCCC1CCC(=O)O1` (centres unmarked) [γ-undecalactone] was tested, and the EC50 (OR2J2) was 250 µM and the EC50 (OR1D2; OR1D1 (Table 2)) was 150 µM.
